Assay results taken from ChEMBL document CHEMBL2086235, “A novel thiazolidine compound induces caspase-9 dependent apoptosis in cancer cells” (Bioorg Med Chem, 2012).
Active and inactive are the calls of the source. The rule behind the calls is not given here.

Columns and labels:
[1] = tested on: Huh-7; experiment: Growth inhibition of human HuH7 cells incubated for 48 hrs by Giemsa staining; format: functional, cell-based
Method in brief: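 Cells grown overnight, compound added from DMSO solution, then incubated 48 h more. Attached cells stained with Giemsa and photographed; qualitative read-out.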

[2] = tested on: CAMA-1; experiment: Induction of cell death in human CAMA1 cells at 0.02 uM incubated for 72 hrs by real-time cell analysis; format: functional, cell-based
Method in brief: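 Cells (1000-5000/well) on impedance plates monitored by real-time cell analysis. Treated about 24 h after seeding, in log phase, and followed 72 h against DMSO controls. Inhibition (%) = (1 − CI treated/CI DMSO) × 100. At least three repeats.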

[3] = tested on: HepG2; experiment: Cytotoxicity against human HepG2 cells incubated for 72 hrs by SRB assay; format: functional, cell-based; settings: HepG2, 72 h
Method in brief: (§1)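 Cells grown in DMEM with 10% FCS, 2 mM L-glutamine, NEAA and antibiotics at 37 °C, 5% CO2, then seeded at 1000–5000 cells/well and grown 24 h. Compounds were added from DMSO for 72 h, following NCI guidelines. Cells were fixed in cold 10% TCA for 1 h at 4 °C and stained with 0.4% SRB in 1% acetic acid for 10 min. Bound dye was dissolved in 10 mM Tris and absorbance read at 515 nm.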

[4] = tested on: Huh-7; experiment: Cytotoxicity against human HuH7 cells incubated for 72 hrs by SRB assay; format: functional, cell-based; settings: Huh-7, 72 h; method in brief: as §1
[5] = tested on: HCT-116; experiment: Induction of cell death in human HCT116 cells at 2.5 to 40 uM incubated for 72 hrs by SRB assay; format: functional, cell-based
Method in brief: (§2)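 Cells seeded and grown 24 h at 37 °C, then treated 72 h in triplicate. Fixed with cold 10% TCA 1 h at 4 °C, stained with 0.4% SRB in 1% acetic acid 10 min, washed in 1% acetic acid. Dye solubilized in 10 mM Tris base; absorbance read at 515 nm. Normalized to DMSO control and Tz; three independent experiments.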

[6] = tested on: Huh-7; experiment: Induction of caspase-3 cleavage in human HuH7 cells at 2.5 to 5 uM incubated for 6 to 24 hrs by Western blot; format: functional, cell-based
Method in brief: (§3)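 Huh7 treated with compound or DMSO for 6, 12 or 24 h. Lysates quantified by Bradford and heat-denatured. Blotted onto nitrocellulose and probed with antibodies to cleaved caspase-9, cleaved caspase-3 and caspase-8 (1:500, overnight at 4 °C). Bands quantified by densitometry and normalized to actin.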

[7] = tested on: HepG2; experiment: Increase in caspase-8 activation in human HepG2 cells at 10 uM incubated for 12 hrs in presence of 50 uM caspase-3 inhibitor z-DEVD-fmk by Caspase Glo assay; format: functional, cell-based
Method in brief: (§4)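 HepG2 pre-incubated 24 h at 37 °C with 50 μM of the named caspase inhibitor peptide or DMSO. Medium then replaced with fresh medium holding the same inhibitor plus compound. Caspase activity read by Caspase-Glo luminescence after 12 h. Values normalized to inhibitor-only wells without compound. Two independent experiments in duplicate; t-test.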

[8] = tested on: BT-20; experiment: Cytotoxicity against human BT20 cells incubated for 72 hrs by SRB assay; format: functional, cell-based; settings: BT-20, 72 h; method in brief: as §1
[9] = tested on: Huh-7; experiment: Induction of caspase-8 cleavage in human HuH7 cells at 2.5 to 5 uM incubated for 6 to 24 hrs by Western blot; format: functional, cell-based; method in brief: as §3
[10] = tested on: Huh-7; experiment: Induction of cell death in human HuH7 cells at 2.5 to 40 uM incubated for 72 hrs by SRB assay; format: functional, cell-based; method in brief: as §2
[11] = tested on: HepG2; experiment: Increase in caspase-9 activation in human HepG2 cells at 10 uM incubated for 12 hrs by Caspase Glo assay; format: functional, cell-based
Method in brief: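 HepG2 pre-incubated 24 h at 37 °C with DMSO, then moved to fresh medium with compound. Caspase-9 activity read by Caspase-Glo after 12 h and normalized to untreated controls. Two independent experiments in duplicate.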

[12] = tested on: HepG2; experiment: Induction of apoptosis in human HepG2 cells assessed as DNA fragmentation at 10 uM incubated for 48 hrs by TUNEL assay; format: functional, cell-based
Method in brief: (§5)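 Cells grown overnight on coverslips, then exposed 48 h. Fixed in cold methanol; TUNEL done with an in situ cell death detection kit. Nuclei counterstained with Hoechst 33258 (3 μg/mL, 5 min, dark) and viewed by fluorescence microscopy.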

[13] = tested on: MFE-296; experiment: Cytotoxicity against human MFE296 cells incubated for 72 hrs by SRB assay; format: functional, cell-based; settings: MFE-296, 72 h; method in brief: as §1
[14] = Cell cycle arrest in human Mahlavu cells assessed as subG1/G1 phase accumulation at 5 uM incubated for 12 hrs to 24 hrs by propidium iodide staining based flow cytometry; format: functional
Method in brief: (§6)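 Cells seeded 100,000-200,000 per dish, grown 24 h, then held a further day in starvation medium (1% FBS, 1% P/S, 1% NEAA in DMEM). Treated with compound or DMSO, harvested by trypsinization, fixed in ice-cold 70% ethanol at 4 °C. Stained 40 min at 37 °C in the dark with propidium iodide, RNase A and Triton X-100 in PBS. G1 = 2N, G2 = 4N; >4N cells gated out.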

[15] = tested on: Huh-7; experiment: Induction of caspase-9 cleavage in human HuH7 cells at 2.5 to 5 uM incubated for 6 to 24 hrs by Western blot; format: functional, cell-based; method in brief: as §3
[16] = tested on: FOCUS; experiment: Induction of apoptosis in human FOCUS cells assessed as cytochrome c release at 10 uM incubated for 48 hrs by immunostaining; format: functional, cell-based
Method in brief: (§7)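 After 48 h exposure, coverslip-grown cells fixed in 4% paraformaldehyde, permeabilized in ice-cold acetone, blocked in 3% BSA 1 h at 37 °C. Anti-cytochrome c monoclonal applied overnight at 4 °C, then FITC anti-mouse secondary 1 h at room temperature. Diffuse cytoplasmic staining scored by fluorescence microscopy.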

[17] = tested on: MCF7; experiment: Cytotoxicity against human MCF7 cells incubated for 72 hrs by SRB assay; format: functional, cell-based; settings: MCF7, 72 h; method in brief: as §1
[18] = tested on: MCF7; experiment: Induction of cell death in human MCF7 cells at 2.5 to 40 uM incubated for 72 hrs by SRB assay; format: functional, cell-based; method in brief: as §2
[19] = Cytotoxicity against human MV cells incubated for 72 hrs by SRB assay; format: functional, cell-based; method in brief: as §1
[20] = Cytotoxicity against human FOCUS cells incubated for 72 hrs by SRB assay; format: functional, cell-based; method in brief: as §1
[21] = tested on: HepG2; experiment: Increase in caspase-8 activation in human HepG2 cells at 10 uM incubated for 12 hrs in presence of 50 uM caspase-9 inhibitor z-LEHD-fmk by Caspase Glo assay; format: functional, cell-based; method in brief: as §4
[22] = tested on: Huh-7; experiment: Induction of apoptosis in human HuH7 cells assessed as cytochrome c release at 10 uM incubated for 48 hrs by immunostaining; format: functional, cell-based; method in brief: as §7
[23] = tested on: Huh-7; experiment: Induction of apoptosis in human HuH7 cells assessed as DNA fragmentation at 10 uM incubated for 48 hrs by TUNEL assay; format: functional, cell-based; method in brief: as §5
[24] = tested on: FOCUS; experiment: Induction of apoptosis in human FOCUS cells assessed as DNA fragmentation at 10 uM incubated for 48 hrs by TUNEL assay; format: functional, cell-based; method in brief: as §5
[25] = tested on: HepG2; experiment: Increase in caspase-9 activation in human HepG2 cells at 10 uM incubated for 12 hrs in presence of caspase-8 inhibitor z-IETD-fmk by Caspase Glo assay; format: functional, cell-based; method in brief: as §4
[26] = tested on: T47D; experiment: Cytotoxicity against human T47D cells incubated for 72 hrs by SRB assay; format: functional, cell-based; method in brief: as §1
[27] = tested on: Huh-7 (Homo sapiens); experiment: Induction of cell death in human Huh7 cells at 10 uM incubated for 72 hrs by real-time cell analysis
[28] = tested on: HepG2; experiment: Induction of apoptosis in human HepG2 cells assessed as cytochrome c release at 10 uM incubated for 48 hrs by immunostaining; format: functional, cell-based; method in brief: as §7
[29] = tested on: Huh-7 (Homo sapiens); experiment: Induction of cell death in human Huh7 cells at 5 uM incubated for 72 hrs by real-time cell analysis
[30] = tested on: CAMA-1; experiment: Cytotoxicity against human CAMA1 cells incubated for 72 hrs by SRB assay; format: functional, cell-based; settings: CAMA-1, 72 h; method in brief: as §1
[31] = tested on: Huh-7; experiment: Cell cycle arrest in human HuH7 cells assessed as subG1/G1 phase accumulation at 5 uM incubated for 12 hrs to 24 hrs by propidium iodide staining based flow cytometry; format: functional; method in brief: as §6
[32] = tested on: HepG2; experiment: Increase in caspase-9 activation in human HepG2 cells at 10 uM incubated for 12 hrs in presence of caspase-3 inhibitor z-DEVD-fmk by Caspase Glo assay; format: functional, cell-based; method in brief: as §4
[33] = tested on: HCT-116; experiment: Cytotoxicity against human HCT116 cells incubated for 72 hrs by SRB assay; format: functional, cell-based; settings: HCT-116, 72 h; method in brief: as §1

For `C#CC(=O)N1C(c2ccccc2)SC[C@H]1C(=O)OCC` (mixture of isomers), the “growth inhibition (GI)” value [1] was “Active”, the Activity [2] was “inactive” and the IC50 [3] was 10 µM. The IC50 [4] was 5.3 µM, the Activity [5] was “Active” and the Activity [6] was “Active”. The Activity [7] was “inactive”, the IC50 [8] was 1.6 µM and the Activity [9] was “inactive”. For the same compound, the Activity [10] was “Active”, the Activity [11] was “Active” and the Activity [12] was “Active”. The IC50 [13] was 0.5 µM, the Activity [14] was “Active” and the Activity [15] was “Active”. For the same compound, the Activity [16] was “Active”, the IC50 [17] was 4.7 µM and the Activity [18] was “Active”. The IC50 [19] was 0.41 µM, the IC50 [20] was 5.47 µM and the Activity [21] was “inactive”. The Activity [22] was “Active”, the Activity [23] was “Active” and the Activity [24] was “Active”. The Activity [25] was “inactive”, the IC50 [26] was 7.62 µM and the Activity [27] was 100%. The Activity [28] was “Active”, the Activity [29] was 100% and the IC50 [30] was 0.01 µM. For the same compound, the Activity [31] was “Active”, the Activity [32] was “inactive” and the IC50 [33] was 9.23 µM.
